Active and inactive are the calls of the source. The calls are words filed in the database; no cut-off is given here.
Columns and labels:
[1] = system: CCRF-CEM; assay: Selectivity ratio of IC50 for vinblastine-resistant human CCRF-CEM cells to IC50 for human CCRF-CEM cells; assay type: functional
[2] = system: MCF7; assay: Cytotoxicity against human MCF7 cells after 72 hrs by alamar blue assay; assay type: functional, cell-based; settings: MCF7, 72 h
Summary of the method: (§1)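 H1299, PC3, CL1-0, CL1-5 and MCF-7 cells exposed to compound for 72 h. Alamar blue added, then 6 h at 37 °C; absorbance at 570 and 600 nm. IC50 from median-effect analysis of dose-effect data at six or seven concentrations.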

[3] = system: MX1; assay: Cytotoxicity against human MX1 cells after 72 hrs by SRB assay; assay type: functional, cell-based; settings: MX1, 72 h
Summary of the method: (§2)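 MX-1 breast and HCT-116 colon carcinoma cells exposed to compound for 72 h; growth measured by sulforhodamine B assay. IC50 from median-effect analysis of dose-effect data at six or seven concentrations.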

[4] = Cytotoxicity against human CL1-5 cells after 72 hrs by alamar blue assay; assay type: functional, cell-based; settings: CL1-5, 72 h; summary of the method: as §1
[5] = Cytotoxicity against human CL1-0 cells after 72 hrs by alamar blue assay; assay type: functional, cell-based; settings: CL1-0, 72 h; summary of the method: as §1
[6] = system: CCRF-CEM; assay: Cytotoxicity against human CCRF-CEM cells after 72 hrs by XTT assay; assay type: functional, cell-based
Summary of the method: (§3)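 CCRF-CEM leukemia cells and their taxol- or vinblastine-resistant sublines given compound for 72 h. XTT read-out: after phenazine methosulfate–XTT, 6 h at 37 °C, absorbance at 450 and 630 nm. IC50 from median-effect analysis of dose-effect data at six or seven concentrations.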

[7] = system: HCT-116; assay: Cytotoxicity against human HCT116 cells after 72 hrs by SRB assay; assay type: functional, cell-based; settings: HCT-116, 72 h; summary of the method: as §2
[8] = Cytotoxicity against human H1299 cells after 72 hrs by alamar blue assay; assay type: functional, cell-based; settings: NCI-H1299, 72 h; summary of the method: as §1
[9] = system: PC-3; assay: Cytotoxicity against human PC3 cells after 72 hrs by alamar blue assay; assay type: functional, cell-based; settings: PC-3, 72 h; summary of the method: as §1
[10] = system: CCRF-CEM; assay: Cytotoxicity against taxol-resistant human CCRF-CEM cells after 72 hrs by XTT assay; assay type: functional, cell-based; summary of the method: as §3
[11] = system: CCRF-CEM; assay: Cytotoxicity against vinblastine-resistant human CCRF-CEM cells after 72 hrs by XTT assay; assay type: functional, cell-based; summary of the method: as §3
[12] = system: CCRF-CEM; assay: Selectivity ratio of IC50 for taxol-resistant human CCRF-CEM cells to IC50 for human CCRF-CEM cells; assay type: functional
[13] = system: Nucleic Acid; assay: Binding affinity to Escherichia coli plasmid EGFP-N1 DNA at 1 to 10 uM after 22 hrs by alkaline agarose gel shift assay; assay type: nucleic-acid assay
Summary of the method: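 Purified pEGFP-N1 plasmid DNA (1500 ng) incubated with compound (1–20 µM) in 3 mM NaCl/1 mM sodium phosphate pH 7.4/1 mM EDTA for 2 h at 37 °C. Linearized with BamHI, ethanol-precipitated, denatured in 0.5 N NaOH-10 mM EDTA. Run on 0.8% alkaline agarose gel at 4 °C, 18 V for 22 h. Ethidium bromide stain; cross-linked double-stranded DNA scored against single-stranded DNA.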

[14] = system: U-87MG ATCC; settings: Homo sapiens, 80 mg/kg

SMILES	Ratio IC50 [1]	IC50 [2]	IC50 [3]	IC50 [4]	IC50 [5]	IC50 [6]	IC50 [7]	IC50 [8]	IC50 [9]	IC50 [10]	IC50 [11]	Ratio IC50 [12]	Activity [13]	inhibition [14]
Cl.O=C(Nc1ccc(OCCN2CCCC2)cc1)Nc1ccc(N(CCCl)CCCl)cc1	15	1.84 µM	0.49 µM	5.92 µM	3.01 µM	0.14 µM	0.7 µM	2.25 µM	1.78 µM	1.57 µM	2.05 µM	11.5		
Cl.O=C(Nc1ccc(C(=O)NCCN2CCCCC2)cc1)Nc1ccc(N(CCCl)CCCl)cc1	67.8		4.4 µM			0.36 µM	0.91 µM			15 µM	24.3 µM	41.8		
Cl.O=C(Nc1ccc(N(CCCl)CCCl)cc1)Nc1cccc(C(=O)NCCN2CCCCC2)c1	43.7	1.18 µM	0.73 µM	4.64 µM	8.67 µM	0.27 µM	0.31 µM	6.22 µM	1.7 µM	4.62 µM	10.5 µM	17	Active	
CN(C)CCNC(=O)c1ccc(NC(=O)Nc2ccc(N(CCCl)CCCl)cc2)cc1.Cl	29.6		1.09 µM			0.23 µM	0.39 µM			4.8 µM	6.74 µM	21.1		
CN(C)CCOc1cccc(NC(=O)Nc2ccc(N(CCCl)CCCl)cc2)c1	1.1					1.32 µM				0.81 µM	1.48 µM	0.6		
O=P1(N(CCCl)CCCl)NCCCO1 (stereo not drawn)														Active
CN(C)CCCOc1cccc(NC(=O)Nc2ccc(N(CCCl)CCCl)cc2)c1	7.4					0.32 µM				2.05 µM	2.37 µM	6.4		
Cl.O=C(Nc1ccc(N(CCCl)CCCl)cc1)Nc1cccc(C(=O)NCCN2CCOCC2)c1	28.1		1.45 µM			0.58 µM	1.21 µM			8.16 µM	16.3 µM	14.1		
Cl.O=C(Nc1ccc(C(=O)NCCN2CCOCC2)cc1)Nc1ccc(N(CCCl)CCCl)cc1	16.8		3.39 µM			0.73 µM	2.74 µM			19.8 µM	29.8 µM	27.1		
CC(=O)O[C@H]1C(=O)[C@@]2(C)[C@H]([C@H](OC(=O)c3ccccc3)[C@]3(O)C[C@H](OC(=O)[C@H](O)[C@@H](NC(=O)c4ccccc4)c4ccccc4)C(C)=C1C3(C)C)[C@]1(OC(C)=O)CO[C@@H]1C[C@@H]2O [PACLITAXEL]	980					0.003 µM						330		
O=C(Nc1ccc(N(CCCl)CCCl)cc1)Nc1cccc(OCCN2CCOCC2)c1	2.8					0.41 µM				0.73 µM	1.13 µM	1.8		
CN(C)CCCNC(=O)c1cccc(NC(=O)Nc2ccc(N(CCCl)CCCl)cc2)c1.Cl	151.8		2.33 µM			0.29 µM	0.85 µM			21.2 µM	44 µM	9.4		
O=C(Nc1ccc(N(CCCl)CCCl)cc1)Nc1cccc(OCCN2CCCCC2)c1	3.8	1.82 µM	0.19 µM	3.25 µM	2.73 µM	0.19 µM	0.27 µM	1.52 µM	1.13 µM	0.57 µM	0.73 µM	3		
Cl.O=C(Nc1ccc(N(CCCl)CCCl)cc1)Nc1cccc(C(=O)NCCN2CCCC2)c1	106.9		2.17 µM			0.34 µM	0.47 µM			25.2 µM	36.6 µM	73.7		
Cl.O=C(Nc1ccc(N(CCCl)CCCl)cc1)Nc1cccc(C(=O)N2CCC(N3CCCCC3)CC2)c1	71.6	3.09 µM	2.24 µM	8.09 µM	6.23 µM	0.28 µM	0.81 µM	11.5 µM	3.19 µM	12.2 µM	20 µM	43.5		
Cl.O=C(Nc1ccc(C(=O)NCCN2CCCC2)cc1)Nc1ccc(N(CCCl)CCCl)cc1	112.5		2.33 µM			0.27 µM	0.36 µM			19.7 µM	30.8 µM	71.8		
Cl.O=C(Nc1ccc(OCCN2CCCCC2)cc1)Nc1ccc(N(CCCl)CCCl)cc1	7.47	1.24 µM	0.15 µM	4.75 µM	2.87 µM	0.12 µM	0.27 µM	1.84 µM	0.93 µM	0.5 µM	0.72 µM	4.02	Active	
Cl.O=C(Nc1ccc(OCCN2CCOCC2)cc1)Nc1ccc(N(CCCl)CCCl)cc1	1.8					0.35 µM				0.84 µM	0.64 µM	2.4		
CN(C)CCCNC(=O)c1ccc(NC(=O)Nc2ccc(N(CCCl)CCCl)cc2)cc1.Cl	124.8	5.17 µM	1.11 µM	9.79 µM	16.2 µM	0.26 µM	4.54 µM	12.7 µM	5.25 µM	20.4 µM	32.8 µM	77.5		
O=C(Nc1ccc(N(CCCl)CCCl)cc1)Nc1cccc(OCCN2CCCC2)c1	12.1					0.35 µM				1.2 µM	4.2 µM	3.5		
CN(C)CCOc1ccc(NC(=O)Nc2ccc(N(CCCl)CCCl)cc2)cc1.Cl	6.02	1.25 µM	0.28 µM	3.01 µM	4.07 µM	0.1 µM	0.27 µM	4.38 µM	1.67 µM	1.5 µM	1.19 µM	7.6		
CN(C)CCCOc1ccc(NC(=O)Nc2ccc(N(CCCl)CCCl)cc2)cc1.Cl	10.9	1.32 µM	0.26 µM	5.11 µM	7.09 µM	0.12 µM	0.29 µM	9.79 µM	0.94 µM	1.36 µM	1.26 µM	11.8	Active	
Cl.O=C(Nc1ccc(C(=O)N2CCC(N3CCCCC3)CC2)cc1)Nc1ccc(N(CCCl)CCCl)cc1	143.7	1.54 µM	3.64 µM	8.51 µM	15.8 µM	0.22 µM	0.64 µM	9.63 µM	1.91 µM	20.5 µM	32.2 µM	91.4		
CC[C@]1(O)C[C@@H]2CN(CCc3c([nH]c4ccccc34)[C@@](C(=O)OC)(c3cc4c(cc3OC)N(C)[C@H]3[C@@](O)(C(=O)OC)[C@H](OC(C)=O)[C@]5(CC)C=CCN6CC[C@]43[C@@H]65)C2)C1 [VINBLASTINE]	679.5					0.0007 µM				0.08 µM		106.2		

Source: ChEMBL document CHEMBL1641520, “Design, synthesis, and biological evaluation of novel water-soluble N-mustards as potential anticancer agents” (Bioorg Med Chem, 2011)
